Test results: the M2OR odorant receptor database

Key:
Conditions in all cases: stereoisomer not certain
[1] = target: OR13A1 (Homo sapiens) (UniProt Q8NGR1)
How it was run: (§1)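 Each entry records the cell line, G-protein, co-transfected protein and tags used. Methods varied with the source, often transient luciferase assays in mammalian cell lines. A receptor–molecule pair is called responsive (active) if the original authors judged its signal statistically different from baseline and non-responsive (inactive) otherwise.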

[2] = target: OR13C2 (Homo sapiens) (UniProt Q8NGS9)
How it was run: as §1

[3] = target: OR13C3 (Homo sapiens) (UniProt Q8NGS6)
How it was run: as §1

[4] = target: OR13C4 (Homo sapiens) (UniProt Q8NGS5)
How it was run: as §1

[5] = target: OR13C5 (Homo sapiens) (UniProt Q8NGS8)
How it was run: as §1

[6] = target: OR13C7 (Homo sapiens) (UniProt P0DN81)
How it was run: as §1

[7] = target: OR13C8 (Homo sapiens) (UniProt Q8NGS7)
How it was run: as §1

[8] = target: OR13C9 (Homo sapiens) (UniProt Q8NGT0)
How it was run: as §1

[9] = target: OR13D1 (Homo sapiens) (UniProt Q8NGV5)
How it was run: as §1

[10] = target: OR13F1 (Homo sapiens) (UniProt Q8NGS4)
How it was run: as §1

Measured: odorant receptor agonist call

Chain of OR13C2 (Homo sapiens) (Q8NGS9 whole entry): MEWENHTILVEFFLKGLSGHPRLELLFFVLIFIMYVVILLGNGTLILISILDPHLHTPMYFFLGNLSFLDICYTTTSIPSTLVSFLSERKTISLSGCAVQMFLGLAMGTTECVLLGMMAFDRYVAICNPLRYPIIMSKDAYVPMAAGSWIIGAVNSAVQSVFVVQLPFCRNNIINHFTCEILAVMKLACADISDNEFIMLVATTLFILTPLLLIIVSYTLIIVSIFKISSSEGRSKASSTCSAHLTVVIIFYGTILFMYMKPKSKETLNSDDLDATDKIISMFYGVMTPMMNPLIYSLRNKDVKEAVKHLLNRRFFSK
Chain of OR13D1 (Homo sapiens) (Q8NGV5 whole entry): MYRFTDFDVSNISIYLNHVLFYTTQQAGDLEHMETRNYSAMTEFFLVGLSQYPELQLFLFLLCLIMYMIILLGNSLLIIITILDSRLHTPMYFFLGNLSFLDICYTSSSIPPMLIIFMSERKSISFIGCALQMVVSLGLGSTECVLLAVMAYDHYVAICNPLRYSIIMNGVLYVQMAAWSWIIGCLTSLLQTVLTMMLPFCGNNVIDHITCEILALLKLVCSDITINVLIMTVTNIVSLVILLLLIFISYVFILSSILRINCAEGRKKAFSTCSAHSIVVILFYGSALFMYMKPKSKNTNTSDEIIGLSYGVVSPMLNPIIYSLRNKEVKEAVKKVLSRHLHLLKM
Chain of OR13C9 (Homo sapiens) (Q8NGT0 whole entry): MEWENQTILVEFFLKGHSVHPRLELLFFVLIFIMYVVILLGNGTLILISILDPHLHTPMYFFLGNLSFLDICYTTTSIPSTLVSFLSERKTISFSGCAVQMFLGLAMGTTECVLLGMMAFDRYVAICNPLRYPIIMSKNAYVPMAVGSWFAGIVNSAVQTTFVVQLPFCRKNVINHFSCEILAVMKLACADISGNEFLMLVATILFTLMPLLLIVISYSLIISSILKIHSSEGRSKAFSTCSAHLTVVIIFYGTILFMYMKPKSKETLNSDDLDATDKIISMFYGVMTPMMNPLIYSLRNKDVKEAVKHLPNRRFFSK
Chain of OR13A1 (Homo sapiens) (Q8NGR1 whole entry): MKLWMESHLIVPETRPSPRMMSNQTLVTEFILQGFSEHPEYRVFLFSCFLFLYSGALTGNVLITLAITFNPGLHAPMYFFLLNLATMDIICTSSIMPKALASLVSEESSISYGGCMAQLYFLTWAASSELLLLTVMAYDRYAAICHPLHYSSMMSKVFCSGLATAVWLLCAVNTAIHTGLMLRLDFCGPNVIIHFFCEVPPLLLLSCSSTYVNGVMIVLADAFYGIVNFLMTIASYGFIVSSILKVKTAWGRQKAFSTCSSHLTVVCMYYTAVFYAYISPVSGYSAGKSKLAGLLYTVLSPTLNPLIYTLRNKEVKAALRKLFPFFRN
Chain of OR13C5 (Homo sapiens) (Q8NGS8 whole entry): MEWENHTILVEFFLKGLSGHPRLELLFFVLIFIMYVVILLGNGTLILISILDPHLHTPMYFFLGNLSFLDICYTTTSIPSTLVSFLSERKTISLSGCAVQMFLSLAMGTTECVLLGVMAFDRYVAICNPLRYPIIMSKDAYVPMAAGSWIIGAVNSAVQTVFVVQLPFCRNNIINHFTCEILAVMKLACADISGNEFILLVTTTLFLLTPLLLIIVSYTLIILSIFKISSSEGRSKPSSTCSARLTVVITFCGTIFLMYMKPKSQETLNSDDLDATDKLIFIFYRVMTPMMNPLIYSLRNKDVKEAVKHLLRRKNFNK
Chain of OR13F1 (Homo sapiens) (Q8NGS4 whole entry): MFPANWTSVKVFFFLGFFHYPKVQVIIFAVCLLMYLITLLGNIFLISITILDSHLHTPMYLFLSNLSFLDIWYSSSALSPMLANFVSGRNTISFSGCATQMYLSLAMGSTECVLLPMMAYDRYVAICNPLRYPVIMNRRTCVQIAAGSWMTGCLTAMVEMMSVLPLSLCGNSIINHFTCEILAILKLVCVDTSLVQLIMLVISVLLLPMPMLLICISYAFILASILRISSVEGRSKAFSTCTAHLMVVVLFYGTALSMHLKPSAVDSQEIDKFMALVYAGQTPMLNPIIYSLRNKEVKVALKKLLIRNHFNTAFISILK
Chain of OR13C3 (Homo sapiens) (Q8NGS6 whole entry): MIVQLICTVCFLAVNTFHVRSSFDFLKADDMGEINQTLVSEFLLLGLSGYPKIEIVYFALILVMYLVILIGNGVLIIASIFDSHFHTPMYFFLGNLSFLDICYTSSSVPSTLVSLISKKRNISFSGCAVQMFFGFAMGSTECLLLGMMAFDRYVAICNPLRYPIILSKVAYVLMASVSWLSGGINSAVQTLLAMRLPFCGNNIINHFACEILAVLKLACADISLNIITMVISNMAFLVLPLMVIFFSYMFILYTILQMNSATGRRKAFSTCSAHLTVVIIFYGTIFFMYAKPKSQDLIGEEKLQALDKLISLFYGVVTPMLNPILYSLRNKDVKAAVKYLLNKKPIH
Chain of OR13C4 (Homo sapiens) (Q8NGS5 whole entry): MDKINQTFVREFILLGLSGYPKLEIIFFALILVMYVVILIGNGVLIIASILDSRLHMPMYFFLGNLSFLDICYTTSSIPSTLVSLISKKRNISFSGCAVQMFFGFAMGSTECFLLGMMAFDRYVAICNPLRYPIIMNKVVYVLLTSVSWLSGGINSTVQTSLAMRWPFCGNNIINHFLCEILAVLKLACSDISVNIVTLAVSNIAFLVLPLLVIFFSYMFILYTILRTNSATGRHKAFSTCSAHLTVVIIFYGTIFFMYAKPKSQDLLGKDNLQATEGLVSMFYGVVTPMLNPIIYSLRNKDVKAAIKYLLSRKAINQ
Chain of OR13C8 (Homo sapiens) (Q8NGS7 whole entry): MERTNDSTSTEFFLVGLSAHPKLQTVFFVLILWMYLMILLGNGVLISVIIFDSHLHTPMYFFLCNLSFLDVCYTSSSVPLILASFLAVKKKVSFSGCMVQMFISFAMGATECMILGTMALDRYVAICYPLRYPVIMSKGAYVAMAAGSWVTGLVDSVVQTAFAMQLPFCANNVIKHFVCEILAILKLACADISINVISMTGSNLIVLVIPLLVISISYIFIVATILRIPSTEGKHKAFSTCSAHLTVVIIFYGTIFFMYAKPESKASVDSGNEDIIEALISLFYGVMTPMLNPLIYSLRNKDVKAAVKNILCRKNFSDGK
Chain of OR13C7 (Homo sapiens) (P0DN81 whole entry): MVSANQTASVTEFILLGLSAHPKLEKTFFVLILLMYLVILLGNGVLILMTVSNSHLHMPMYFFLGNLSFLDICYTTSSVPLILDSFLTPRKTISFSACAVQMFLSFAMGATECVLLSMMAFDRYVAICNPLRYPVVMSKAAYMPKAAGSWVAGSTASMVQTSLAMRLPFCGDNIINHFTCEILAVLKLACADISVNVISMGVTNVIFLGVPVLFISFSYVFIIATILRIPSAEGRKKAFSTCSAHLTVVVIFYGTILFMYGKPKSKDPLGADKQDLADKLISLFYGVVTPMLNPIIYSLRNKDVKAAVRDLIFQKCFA

Cc1c([N+](=O)[O-])c(C)c([N+](=O)[O-])c(C(C)(C)C)c1[N+](=O)[O-]
inactive: [1] | [2] | [3] | [4] | [5] | [6] | [7] | [8] | [9] | [10]

C=CCOC(=O)Cc1ccccc1
inactive: [1] | [2] | [3] | [4] | [5] | [7] | [8] | [9] | [10]
